In assay [1] the test system is LN-229. The assay can be described thus: Inhibition of colony formation in human LN229 cells at 30 uM incubated for 4 hrs by crystal violet staining based colony counting method. Format: functional, cell-based. Summed up:
(§1)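 LN229 and PC3 cells treated for 4 h with compound (10 µM) or with etoposide (30 µM positive control), washed, trypsinized and replated at 3000 cells per 60-mm plate. Colonies grown 7–10 days, fixed and stained with 0.5% crystal violet in 70% ethanol, and counted. Reported as percent of control; four independent experiments, each in duplicate.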

Another assay deals with PC-3. The assay is described as follows: Inhibition of colony formation in human PC3 cells at 30 uM incubated for 4 hrs by crystal violet staining based colony counting method. Format: functional, cell-based. Summed up:
as §1

A short description of assay [2]: Metal chelating activity assessed as Zn2+-compound complex formation by measuring stability constant for ZnHL in 0.15M NaCl at 298.1K by potentiometric titration analysis. The procedure, abridged: (§2)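 Glass-electrode potentiometric titration with an Ag/AgCl reference in saturated KCl. The electrode was calibrated as an [H+] probe against standardized HCl with CO₂-free NaOH, using Gran's method (pKw 13.73(1)). Range was pH 2.0–11.0, with metal and ligand at 1×10⁻³ to 5×10⁻³ M in 1:1 ratio. At least two curves per compound were merged and fitted with HYPERQUAD.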

Assay [3] is described as follows: Metal chelating activity assessed as Zn2+-compound complex formation by measuring stability constant for ZnH2L in 0.15M NaCl at 298.1K by potentiometric titration analysis. The procedure, abridged: (§3)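 Potentiometric titration at pH 2.0–11.0 with Ag/AgCl reference electrode. Glass electrode calibrated against HCl with CO2-free NaOH by Gran's method (pKw = 13.73). Metal and ligand each at 1×10⁻³ to 5×10⁻³ M, 1:1 molar ratio. At least two titration curves per compound, merged and fitted with HYPERQUAD to give stability constants.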

The next assay concerns Jurkat. The assay is described as follows: Antiproliferative activity against human Jurkat cells assessed as reduction in cell viability at 10 uM incubated for 48 hrs by cell titer-glo assay. Format: functional, cell-based. Summed up: (§4)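 Cells plated and treated 24 h later with 10 µM compound for 48 h; viable cells quantified by CellTiter-Glo ATP luminescence. Expressed as percentage of viable cells relative to untreated; mean ± SD of three independent experiments, each in triplicate.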
On the technique in general: In ATP-based viability assays light output follows the ATP content of the culture.

For the next assay, the system named is JeKo-1. The assay is described as follows: Antiproliferative activity against human JeKo1 cells assessed as reduction in cell viability at 10 uM incubated for 48 hrs by cell titer-glo assay. The format is functional, cell-based. Summed up:
as §4

Assay [4] deals with LN-229. The assay can be described thus: Antiproliferative activity against human LN229 cells assessed as reduction in cell viability at 10 uM incubated for 48 hrs by cell titer-glo assay. Format: functional, cell-based. Summed up:
as §4

In the next assay the test system is U-87 MG. The assay can be described thus: Antiproliferative activity against human U87MG cells assessed as reduction in cell viability at 10 uM incubated for 48 hrs by cell titer-glo assay. The format is functional, cell-based. The following applies: U-87MG ATCC. Summed up: as §4
Assay [5] concerns LN-229. The assay is described as follows: Metal chelating activity in human LN229 cells assessed as decrease in intracellular concentration of labile zinc ions by measuring reduction in zinquin-Zn2+ complex formation incubated for 12 hrs followed by incubation with fluorophore-zinquin for 30 mins by spectrofluorometric analysis. Format: cell-based. Summed up:
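LN229 cells were treated 12 h, trypsinized, pelleted and checked by Trypan Blue. Then 6x10⁶ cells in 1 mL PBS were loaded with Zinquin 25 μM for 30 min at 37 °C in the dark. Fluorescence was read at ex 370/em 475 nm with a 400–600 nm scan, normalized to cell number, untreated set to 100; four independent experiments.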

The nature of assay [6]: Metal chelating activity assessed as Zn2+-compound complex formation by measuring stability constant for ZnL in 0.15M NaCl at 298.1K by potentiometric titration analysis. Summed up: as §2
A short description of assay [7]: Metal chelating activity assessed as Zn2+-compound complex formation by measuring stability constant for ZnL(OH) in 0.15M NaCl at 298.1K by potentiometric titration analysis. The procedure, abridged: as §2
Assay [8] is described as follows: Metal chelating activity assessed as Zn2+-compound complex formation by measuring stability constant for ZnL(OH)2 in 0.15M NaCl at 298.1K by potentiometric titration analysis. Summed up:
as §2

The nature of assay [9]: Metal chelating activity assessed as Zn2+-compound complex formation by measuring stability constant for ZnL(OH) using pre-Zn2+-complexed compound (ZnL) in 0.15M NaCl at 298.1K by potentiometric titration analysis. Summed up:
as §2

A short description of assay [10]: Metal chelating activity assessed as Zn2+-compound complex formation by measuring stability constant for ZnL(OH)2 using pre-Zn2+-complexed compound (ZnL(OH)) in 0.15M NaCl at 298.1K by potentiometric titration analysis. The procedure, abridged: as §2
Assay [11] in a line: Metal chelating activity assessed as Zn2+-compound complex formation by measuring stability constant for ZnH2L using pre-Zn2+-complexed compound (ZnHL) in 0.15M NaCl at 298.1K by potentiometric titration analysis. The procedure, abridged:
as §3

Assay [12] can be described thus: Metal chelating activity assessed as Zn2+-compound complex formation by measuring stability constant for ZnHL using pre-Zn2+-complexed compound (ZnL) in 0.15M NaCl at 298.1K by potentiometric titration analysis. The procedure, abridged:
as §2

A short description of assay [13]: Metal chelating activity assessed as Zn2+-compound complex formation at physiological pH 7.4 by quantum mechanical studies. The procedure, abridged:
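Zn2+ complexes modelled by DFT, B3LYP, gas phase. Basis set def2-SV(P), with MDF10 Stuttgart-Dresden effective core potential for Zn and Grimme dispersion correction. Vibrational frequencies and zero-point correction computed for each minimum.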

The next assay deals with Fibroblast. The assay can be described thus: Cytotoxicity against human Fibroblast assessed as reduction in cell viability incubated for 48 hrs by cell titer-glo assay. Format: cell-based. The procedure, abridged: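 Dose-response: cells plated, treated 24 h later for 48 h, then ATP measured by CellTiter-Glo luminescence. IC50 given as mean ± SD from three independent experiments, each in triplicate. Fibroblasts came from individuals. Cells were kept in RPMI or DMEM with 10% heat-inactivated FBS and penicillin/streptomycin at 37 °C, 5% CO2.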

A short description of assay [14]: Metal chelating activity assessed as Zn2+-compound complex formation by measuring stability constant for ZnL in 0.15M NaCl and hydroalcoholic solutions (H2O/EtOH 70:30) at 298.1K by potentiometric titration analysis. Summed up: as §2
Assay [15] can be described thus: Metal chelating activity assessed as Zn2+-compound complex formation by measuring stability constant for ZnL(OH) in 0.15M NaCl and hydroalcoholic solutions (H2O/EtOH 70:30) at 298.1K by potentiometric titration analysis. Summed up: as §2
Assay [16] is described as follows: Metal chelating activity assessed as Zn2+-compound complex formation by measuring stability constant for ZnL(OH)2 in 0.15M NaCl and hydroalcoholic solutions (H2O/EtOH 70:30) at 298.1K by potentiometric titration analysis. The procedure, abridged:
as §2

Assay [17] can be described thus: Metal chelating activity assessed as Zn2+-compound complex formation by measuring stability constant for ZnL(OH) using pre-Zn2+-complexed compound (ZnL) in 0.15M NaCl and hydroalcoholic solutions (H2O/EtOH 70:30) at 298.1K by potentiometric titration analysis. The procedure, abridged:
as §2

Assay [18] is described as follows: Metal chelating activity assessed as Zn2+-compound complex formation by measuring stability constant for ZnL(OH)2 using pre-Zn2+-complexed compound (ZnL(OH)) in 0.15M NaCl and hydroalcoholic solutions (H2O/EtOH 70:30) at 298.1K by potentiometric titration analysis. Summed up:
as §2

A short description of assay [19]: Metal chelating activity assessed as Zn2+-compound complex formation by measuring stability constant for ZnH2L2 in 0.15M NaCl and hydroalcoholic solutions (H2O/EtOH 70:30) at 298.1K by potentiometric titration analysis. Summed up:
as §3

Assay [20] relates to DNA. The assay can be described thus: Induction of DNA damage in human LN229 cells assessed as increase in gammaH2AX phosphorylation at Ser139 residue at 1 uM incubated for 4 hrs by Flow cytometry analysis. Format: cell-based. The procedure, abridged:
(§5)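 Z-138 and LN229 cells treated 4 h with 10 µM compound or 1 µM doxorubicin. Fixed in 3.7% formaldehyde on ice, permeabilized with 0.2% Triton X, stained with rabbit anti-pS139 H2A.X (1:400) and Alexa 555 secondary, then analysed by flow cytometry. Fold γH2AX fluorescence versus untreated; mean ± SD of three experiments.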
In general terms: Flow cytometry measures light scatter and fluorescence of single cells or particles in a stream.

Assay [21] has as its system DNA. The assay is described as follows: Induction of DNA damage in human Z138 cells assessed as increase in gammaH2AX phosphorylation at Ser139 residue at 1 uM incubated for 4 hrs by Flow cytometry analysis. Format: cell-based. Summed up:
as §5

pIC50: −log10 of the molar value. Calls of active or inactive are those of the source. The rule behind the calls is not given here.

The term pIC50 denotes the negative decadic logarithm of the IC50, by convention in mol/L.

With `COc1cc([C@@H]2c3cc4c(cc3[C@@H](O[C@@H]3O[C@@H]5CO[C@@H](C)O[C@H]5[C@H](O)[C@H]3O)[C@H]3COC(=O)[C@H]23)OCO4)cc(OC)c1O`, the inhibition entry in the assay on LN-229 [1] and in the assay on PC-3 was “Active” each time.
Consider `CN(C)c1cccc2c(S(=O)(=O)N(CCNCc3ccccn3)CCNCc3ccccn3)cccc12`, for which the log K in [2] is 13; in [3], 17.5; in assay [6] it was 8.38; in assay [7], -1.17; in assay [8] it was -11.5; in [9], -9.55. For the same compound, the log K in [10] was -10.4; in assay [11], 4.5; in [12], 4.61. The outcome (with Jurkat; with JeKo-1; with LN-229 [4]; in the assay with U-87 MG; in assay [13]) was Active. In the assay with LN-229 [5], the result was inactive.
As for `O=C(NCCN(CCNC(=O)c1ccccn1)Cc1ccc2ccccc2c1)c1ccccn1`, the result in the assay on LN-229 [5] was inactive. Besides, the outcome in assay [13] was Active.
For the compound `c1ccc(CN(CCN(Cc2ccccn2)Cc2ccccn2)Cc2ccccn2)nc1`, the pIC50 with Fibroblast is 5.17.
On to `O=S(=O)(c1cccc2cccnc12)N(CCNCc1ccccn1)CCNCc1ccccn1`, for which the result in the assay with Jurkat, with JeKo-1 and in the assay on LN-229 [4] was Active.
In the case of `CN(CCNCc1ccncc1)CCNCc1ccncc1`, the outcome with Jurkat, in the assay on JeKo-1, in the assay with LN-229 [4], with U-87 MG and with LN-229 [5] was inactive. In addition, the log K is 6.57 in assay [14]; -2.6 in assay [15]; -12.3 in assay [16]; -9.17 in [17]; -9.68 in assay [18]; 24.3 in assay [19].
Regarding `c1ccc2cc(CN(CCNCc3ccncc3)CCNCc3ccncc3)ccc2c1`, the result with Jurkat, in the assay on JeKo-1, in the assay with LN-229 [4], in the assay with U-87 MG and in the assay with LN-229 [5] was inactive. In addition, the log K is 4.72 in assay [6]; -4.22 in assay [7]; -12.9 in assay [8]; -8.99 in [9]; -8.67 in [10]. For the same compound, the Activity in assay [13] came out at 60.7%.
For `COc1cccc2c1C(=O)c1c(O)c3c(c(O)c1C2=O)C[C@@](O)(C(=O)CO)C[C@@H]3O[C@H]1C[C@H](N)[C@H](O)[C@H](C)O1`, the outcome with DNA [20] and in the assay on DNA [21] was Active.
Regarding `c1cncc(CNCCN(CCNCc2cccnc2)Cc2ccc3ccccc3c2)c1`, the log K in assay [2] is 14.1; in [6] it was 6.04; in assay [7] it was -2.56; in assay [8] it was -12.1; in assay [9], -8.6; in assay [10], -9.54. For the same compound, the result in the assay with Jurkat, in the assay with JeKo-1, with LN-229 [4], in the assay with U-87 MG and with LN-229 [5] was inactive. The Activity in assay [13] is 63.4%.
In the case of `O=S(=O)(c1cccc2ccccc12)N(CCNCc1ccccn1)CCNCc1ccccn1`, the result with Jurkat, in the assay with JeKo-1, in the assay on LN-229 [4] and in the assay on U-87 MG was Active. The outcome in the assay with LN-229 [5] was inactive. The log K is 7.53 in assay [6]; -1.48 in assay [7]; -11.8 in assay [8]; -10 in [9]; -10.3 in assay [10].

Source of the values: ChEMBL document CHEMBL4376884, “Toward a Rational Design of Polyamine-Based Zinc-Chelating Agents for Cancer Therapies” (J Med Chem, 2020).
